Source: PubChem BioAssay (The Scripps Research Institute Molecular Screening Center)
UHRF1 MBD2 ctr = UHRF1 methylated DNA binding inhibitors, primary screen, counter-screen for MBD2 inhibitor project, biochemical, TR-FRET, human UHRF1, single concentration. E3 ubiquitin-protein ligase UHRF1 (Homo sapiens), Q96T88. UHRF1 binding to methylated oligo. inhibition, % at 4.4 µM. 0.75% of 370,000 active. AID 687016, 2013; in the data active = inhibition above about 21%;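 also: UHRF1 SRA domain binding a hemimethylated CpG hairpin DNA probe; 0% = median of test compound wells and 100% = reference inhibitor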
TDP2 inh = human TDP2 enzyme inhibitors, primary screen, biochemical, epi absorbance, recombinant enzyme. Tyrosyl-DNA phosphodiesterase 2 (Homo sapiens), O95551. T5PNP hydrolysis, p-nitrophenol absorbance 415 nm. inhibition, % at 12.8 µM. 0.34% of 370,000 active;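 active = inhibition above the mean of all tested compounds plus 3 SD, set per campaign, cut at about 25% in these data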;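 also: 0% = DMSO with enzyme and 100% = buffer with substrate but no TDP2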
Target sequence (O95551 whole entry, looked up): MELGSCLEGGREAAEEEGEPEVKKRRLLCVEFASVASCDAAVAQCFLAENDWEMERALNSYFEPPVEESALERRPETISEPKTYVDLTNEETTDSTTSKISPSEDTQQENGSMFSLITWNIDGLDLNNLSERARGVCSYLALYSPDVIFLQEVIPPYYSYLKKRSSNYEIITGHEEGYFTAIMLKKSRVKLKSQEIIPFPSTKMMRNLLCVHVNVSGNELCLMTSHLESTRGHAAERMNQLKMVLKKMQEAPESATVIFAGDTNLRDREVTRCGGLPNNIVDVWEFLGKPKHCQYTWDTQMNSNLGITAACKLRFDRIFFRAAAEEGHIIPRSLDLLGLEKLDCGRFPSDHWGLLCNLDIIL
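test system = human TDP2 enzyme | input = TDP2 enzyme at 120 nM final | medium = 50 mM Tris-HCl pH 7.5 with Mg2+, KCl, DTT, BSA | also added = T5PNP substrate, 5 mM | times = 2 h at 37 °C | technique = epi absorbance | benchmarks = high control without enzyme, low control DMSO plus TDP2 | replication = each compound tested once, singlicate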
MBD2 DNA inh = inhibitors of MBD2 binding to methylated DNA, primary screen, biochemical, TR-FRET, DNA-binding domain, human. Methyl-CpG-binding domain protein 2 (Homo sapiens), Q9UBB5. 0.31% of 370,000 active. inhibition, % at 4.4 µM. MBD2 binding to methylated oligonucleotide; in the data active = inhibition above about 13%
LEDGF integ inh = blockers of LEDGF/p75-dependent integrase strand transfer – biochemical, TR-FRET, high throughput, primary screen; HIV-1 integrase (with human LEDGF/p75); TR-FRET IN-LEDGF/p75 DNA integration, Eu/Cy5; inhibition, % at 3.7 µM; 0.64% of 370,000 active; AID 743269, 2014;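 active = inhibition above the screen-wide mean plus 3 SD, cut at about 13% in these data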;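 also: signal is the Cy5 over europium emission ratio at 671 and 618 nm; 0% = plate median of compound wells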
IN multimer act = HIV-1 IN multimer formation enhancers, counter-screen for LEDGF/p75 integration inhibitor project, biochemical, TR-FRET | shares compounds with LEDGF integ inh | TR-FRET HIV-1 integrase multimerization | activation, % at 7.7 µM | 17% of 2,000 active; in the data active = activation above about 8.9%
TRFRET interf = TR-FRET optical interference artefacts, confirmation, artefact control for LEDGF/p75-dependent integration inhibitor project, biochemical, HIV-1 IN multimerization | AID 1053135, 2014 | shares compounds with LEDGF integ inh | TR-FRET optical interference counterscreen | 2,000 tested, under 10 active | inhibition, % at 7.7 µM;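 active = inhibition above the mean over all tested compounds plus 3 SD, which no compound reached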;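 also: 0% = integrase with antibodies and DMSO and 100% = antibodies without integrase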
LEDGF integ conf = inhibitors of HIV-1 IN-LEDGF/p75 DNA integration, confirmation, biochemical, TR-FRET; shares compounds with LEDGF integ inh; TR-FRET LEDGF/p75-dependent HIV-1 integration; inhibition, % at 3.7 µM; 36% of 2,000 active; in the data active = inhibition above about 14%
* marks the source's active call; other numbers are inactive results; · = not tested or not shown. Hits are enriched below; roughly 1.6% of the tested compounds scored in any of these assays.

SMILES	UHRF1 MBD2 ctr	TDP2 inh	MBD2 DNA inh	LEDGF integ inh	IN multimer act	TRFRET interf	LEDGF integ conf
COc1ccc(C2(C)NC(=O)N(CC(=O)NCC(=O)Nc3ccc(F)c(F)c3F)C2=O)cc1OC (stereo not given)	-0.2	14.1	-2.3	-3.3	·	·	·
Brc1ccc(-c2nn3c(-c4ccco4)nnc3s2)o1	22.1*	-6.0	5.9	14.8*	9.3*	-47.0	29.8*
C=CCCC[C@H]1OC(=O)[C@H](C)NC(=O)[C@H](C(C)C)NC(=O)[C@@H]2CCCN2C(=O)[C@H](Cc2ccccc2)OC(=O)[C@@H](C(C)C)N(C)C(=O)[C@H](C(C)C)NC(=O)C1(C)C	18.2	-5.5	10.7	16.2*	0.2	-1.2	-8.0
CCC(=O)Nc1ccc(F)c(Cl)c1	-2.6	4.5	1.1	-0.9	·	·	·
CC1(C)CC(=O)C2=C(C1)OC1=C(C(=O)CC(C)(C)C1)C2c1ccc(O)cc1O	-3.0	-13.1	-5.0	17.2*	7.9	-40.0	-1.0
COc1cc([N+](=O)[O-])ccc1-c1ccc(/C=N\n2cnnc2)o1	-2.6	0.5	0.2	-0.7	·	·	·
CCC(=O)Nc1nnc(S(=O)(=O)N2CCCC2)s1	-0.8	10.8	-2.0	14.1*	-2.3	11.8	-4.0
O=C(COC(=O)c1n[nH]c(=O)c2ccccc12)Nc1ccccc1F	-0.9	8.6	-2.9	14.3*	0.3	-1.7	-1.2
Cn1c(CCCOc2ccc(Cl)cc2Cl)nnc1SCC(=O)Nc1nccs1	3.3	-0.7	5.2	-3.2	·	·	·
N/C(=N\OC(=O)/C=C/c1ccccc1Cl)c1ccccn1	-3.1	5.7	1.3	-1.5	·	·	·
COc1cc(C(=O)NCCCNC(=O)c2cc(OC)c(OC)c(OC)c2)cc(OC)c1OC	1.7	0.6	-3.1	-1.5	·	·	·
COc1cc(OC)cc(C(=O)n2cnnc2N)c1	0.7	-5.1	-1.4	25.0*	0.1	-0.5	-3.5
CC1(C(=O)N(CC(=O)NC2CCCC2)Cc2ccc(Cl)cc2)CC(=O)N=C2C=CC=CN21 (stereo not given)	-1.7	-12.1	-5.9	-2.5	·	·	·
Cc1nc2sc(C(c3ccco3)N3CCC(C)CC3)c(O)n2n1 (stereo not given)	-2.0	-8.6	2.5	13.4*	-2.8	14.3	-2.5
Cc1ccc(O)c(N=Cc2cc(Cc3ccccc3)cc([N+](=O)[O-])c2O)c1	-6.5	-23.3	-15.6	19.4*	3.0	-15.4	45.8*
Oc1cc(Br)ccc1C=Nc1ccc(N2CCCCC2)cc1	-1.0	19.5	-3.1	6.2	·	·	·
CCNC(=S)N(Cc1ccccc1)Cc1nc2ccccc2c(=O)[nH]1	3.8	5.6	5.0	69.6*	5.0	-25.1	-3.7
COC(=O)c1sc(N)c(C(=O)OC)c1COC(=O)CNS(=O)(=O)c1cccc(C#N)c1	-0.3	-9.2	4.4	3.1	·	·	·
NCC1C2CCC(O2)C1CO (stereo not given)	-1.8	-0.9	4.0	55.5*	0.1	-0.4	-2.4
O=C(CC(=O)OCc1ccccc1)OCc1ccccc1	-1.7	-3.5	0.9	7.4	·	·	·
O=[N+]([O-])c1ccc(O)c(C=Nc2cccc3ncccc23)c1	-10.0	-13.9	-0.2	20.0*	4.1	-14.5	-2.3
COc1ccc(C(=O)C2CCCN(Cc3ccc(C#CCCO)cc3)C2)cc1F (stereo not given)	1.0	1.0	4.7	-3.3	·	·	·
O=C(CCNC(=O)c1ccc(Br)cc1)Nc1nc2ccccc2[nH]1	-1.0	-9.3	-1.8	-7.9	·	·	·
COc1ccc(-n2c(SCC(=O)Nc3ccccc3)nnc2-c2ccoc2C)cc1	0.8	-6.9	2.2	0.9	·	·	·
COC(=O)c1ccc(Oc2ccc(S(=O)(=O)N3CCCCC3)cc2N)cc1	1.4	3.6	2.8	-1.0	·	·	·
SMILES	UHRF1 MBD2 ctr	TDP2 inh	MBD2 DNA inh	LEDGF integ inh	IN multimer act	TRFRET interf	LEDGF integ conf
N#CC(CC(=O)OCc1ccccc1)NC(=O)OCc1ccccc1 (stereo not given)	-0.4	-4.1	0.5	33.0*	-1.2	6.2	-2.6
c1ccn2c(c1)nc1c2nc2ccccn21	-6.2	-3.5	-7.2	14.0*	4.9	-17.3	3.0
CC(=O)c1ccc(NC(=O)NC2CCCCCCC2)cc1	-1.0	-0.9	-6.9	-0.7	·	·	·
CC1(OC(=O)CCc2ccccc2)C(=O)C=C2C=C3CCCN3C=C2C1=O (stereo not given)	6.8	8.5	-3.0	20.2*	0.6	-2.9	22.7*
O=C(O)c1nn(-c2cccc(Cl)c2)c(=O)cc1O	1.1	10.9	0.0	17.2*	0.5	-2.5	-2.3
COCCN(C(=O)COC(=O)Cc1coc2cc(C)ccc12)c1c(N)n(Cc2ccccc2)c(=O)[nH]c1=O	3.0	15.0	1.1	6.8	·	·	·
Cc1nnc(NC(=O)c2cc(-c3ccco3)nc3ccccc23)s1	25.8*	-1.3	6.5	16.4*	3.4	-16.9	29.5*
Cc1ccc(Nc2ccc(NCc3ccccc3)nn2)cc1C	7.5	0.0	1.7	46.9*	1.5	-7.5	-3.9
CC1=NN(c2ccc(Cl)c(C(=O)O)c2)C(=O)/C1=C\c1ccc(-c2ccc(C(=O)O)cc2)o1	2.6	-6.8	-3.3	-1.1	·	·	·
Cc1ccc(Cn2cc(SCC(=O)Nc3nccs3)c3ccccc32)cc1	2.9	2.1	0.9	-4.4	·	·	·
CCC(C(=O)Nc1ccccn1)c1ccccc1 (stereo not given)	-0.5	3.1	7.1	14.2*	0.2	-0.8	12.7
COc1ccc(OC)c(CN2C(=O)CSCCC2(C)c2nnnn2C2CCCC2)c1 (stereo not given)	-2.6	4.1	-7.4	2.2	·	·	·
CCCCCCSc1ccc([C@H]2N[C@@](C)(C(=O)OC)[C@H]3C(=O)N(CC)C(=O)[C@@H]23)cc1	0.4	-8.7	2.7	15.3*	0.1	-0.6	-2.8
O=C(Nc1c(-c2ccccc2)[nH][nH]c1=O)c1ccc(-c2ccccc2)cc1	-6.4	6.2	4.3	-1.9	·	·	·
CC(=O)c1ccc(NC(=O)CSc2nnc(-c3ccco3)c(-c3ccco3)n2)cc1	20.0	7.0	-0.9	34.5*	12.2*	-43.8	45.1*
